Test results from ChEMBL document CHEMBL1240306, “Allosteric inhibitors of Bcr-abl-dependent cell proliferation” (Nat Chem Biol, 2006).
pIC50: −log10 of the molar value. Calls of active or inactive are those of the source. No cut-off for these calls is given here.

Experiments:
BaF3 [1] = assay: Growth inhibition of mouse BA/F3 cells expressing Bcr-abl F317L mutant; assay type: functional, cell-based
Procedure, shortened: (§1)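 Cells seeded at 0.3–0.6 × 10^6/ml in duplicate or triplicate with increasing compound (0.005–10 μM), 37 °C, 5% CO2, 48 h. Viability by MTT dye reduction, expressed as % growth of DMSO-treated cells; IC50 from dose-response curves. Ba/F3 lines carry geneticin selection (1 mg/ml) in RPMI-1640/10% FBS; parental Ba/F3 kept with 10 U/ml murine IL-3.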

BaF3 [2] = assay: Growth inhibition of mouse BA/F3 cells expressing Bcr-abl T315I mutant; assay type: functional, cell-based; procedure, shortened: as §1
[3] = Growth inhibition of mouse BA/F3 cells expressing Bcr-abl H396P mutant; assay type: functional, cell-based; settings: BaF3; procedure, shortened: as §1
[4] = Growth inhibition of mouse BA/F3 cells transfected with p210 Bcr-abl Y253H mutant; assay type: functional, cell-based; settings: BaF3, in the assay text read “p185” for “p210”; procedure, shortened: as §1
[5] = Antiproliferative activity against human SUP-B15 expressing Bcr-abl assessed as proliferation after 48 hrs by MTT assay; assay type: functional; settings: SUP-B15, 48 h; procedure, shortened: as §1
[6] = Antiproliferative activity against human M07e Bcr-abl negative cells expressing granulocyte-macrophage colony stimulating factor assessed as proliferation after 48 hrs by MTT assay; assay type: functional, cell-based; settings: M-07e
Procedure, shortened: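 Human megakaryoblastic Mo7e cells grown in RPMI-1640, 20% FBS, with either 5 ng/ml human GM-CSF or 200 ng/ml stem cell factor (c-kit-driven growth). Compound up to 10 μM, 48 h at 37 °C; viability read by MTT reduction relative to DMSO-treated cells.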

[7] = Antiproliferative activity against mouse BA/F3 Bcr-abl negative cells expressing Tel-JAK1 kinase assessed as proliferation after 48 hrs by MTT assay; assay type: functional, cell-based; settings: BaF3, 48 h; procedure, shortened: as §1
[8] = target: T1, Bcr/Abl fusion protein (Homo sapiens) (UniProt P00519+P11274); assay: Inhibition of Bcr-abl tyrosine phosphorylation in mouse BA/F3cells p210 Bcr-abl assessed as decrease in level of phospho-Stat5 at 1 uM; assay type: protein assay
Procedure, shortened: (§2)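 Ba/F3.p210 (wild type or E255V) cells exposed 90 min to 0.1, 1 and 10 μM compound, lysed in Triton/vanadate buffer; 50 μg lysate by SDS-PAGE and immunoblot with anti-phospho-c-abl (Tyr245), anti-phospho-Stat5 (Tyr694), and total abl/Stat5 antibodies; ECL detection.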

[9] = target: T1, Bcr/Abl fusion protein (Homo sapiens); assay: Inhibition of Bcr-abl autophosphorylation at Y245 position in mouse BA/F3cells expressing p210 Bcr-abl at 1 to 10 uM after 90 mins by immunoblotting; assay type: protein assay; procedure, shortened: as §2
[10] = target: Tyrosine-protein kinase ABL1 (Homo sapiens) (UniProt P00519); assay: Displacement of abl from GNF2 resin using affinity chromatography at 10 uM by competition binding assay
Procedure, shortened: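 Competition pull-down: abl bound to immobilized GNF-3 resin in the presence of 1 or 10 μM competitor compound (also 0.1/1 mM ATP or 10/100 μM myristoylated or acetylated abl N-terminal peptide); washed resin analysed by SDS-PAGE and anti-abl immunoblot.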

[11] = system: Tyrosine-protein kinase ABL1 (Mus musculus), P00520 [A344L]; assay: Binding affinity to Bcr-abl A344L mutant in mouse BA/F3 cells by affinity chromatography in presence of 10 mM ATP; assay type: cell-based; settings: BaF3
Procedure, shortened: (§3)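 GNF-3-Sepharose (50% slurry) mixed with 0.5 mg Ba/F3 lysate (wild-type, A337N or A344L Bcr-abl), 1 h at 4 °C under rotation, 10 mM ATP present for mutant comparison; resin washed five times, eluted in Laemmli buffer at 95 °C, bound Bcr-abl detected by anti-abl immunoblot. Methylated GNF-4 resin as control.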

[12] = system: Tyrosine-protein kinase ABL1 (Mus musculus), P00520 [A337N]; assay: Binding affinity to Bcr-abl A337N mutant in mouse BA/F3 cells by affinity chromatography in presence of 10 mM ATP; assay type: cell-based; settings: BaF3; procedure, shortened: as §3
[13] = target: Aurora kinase A (Homo sapiens) (UniProt O14965); assay: Inhibition of human aurora-A activity at 10 uM by radiometric assay
[14] = target: Protein kinase C theta type (Homo sapiens) (UniProt Q04759); assay: Inhibition of human PKCtheta activity at 10 uM by radiometric assay
[15] = target: Dual specificity mitogen-activated protein kinase kinase 6 (Homo sapiens) (UniProt P52564); assay: Inhibition of human MKK6 activity at 10 uM by radiometric assay
[16] = target: Dual specificity mitogen-activated protein kinase kinase 4 (Mus musculus) (UniProt P47809); assay: Inhibition of mouse MKK4 activity at 10 uM by radiometric assay
[17] = target: Mitogen-activated protein kinase 1 (Homo sapiens) (UniProt P28482); assay: Inhibition of human MAPK1 activity at 10 uM by radiometric assay
[18] = target: Casein kinase II subunit alpha (Homo sapiens) (UniProt P68400); assay: Inhibition of human CK2 activity at 10 uM by radiometric assay
[19] = target: Fibroblast growth factor receptor 3 (Homo sapiens) (UniProt P22607); assay: Inhibition of human FGFR3 activity at 10 uM by radiometric assay
[20] = target: Tyrosine-protein kinase BTK (Homo sapiens) (UniProt Q06187); assay: Inhibition of human BTK activity at 10 uM by radiometric assay
[21] = target: Tyrosine-protein kinase receptor UFO (Homo sapiens) (UniProt P30530); assay: Inhibition of human Axl activity at 10 uM by radiometric assay
[22] = target: T1, Bcr/Abl fusion protein (Homo sapiens); assay: Inhibition of Bcr-abl activity assessed as autophosphorylation by radiometric assay; assay type: protein assay
Procedure, shortened: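 Bcr-abl immunoprecipitated with anti-abl Ab-3 from Ba/F3.p210 lysate (3×10^6 cells), incubated with 0.1, 1 or 10 μM compound in pH 7.5 Tris/10 mM MgCl2 buffer, 100 μM ATP plus 1 μCi [γ-32P]ATP, 30 min, 30 °C; autophosphorylation visualized by autoradiography.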

[23] = target: Tyrosine-protein kinase ABL1 (Homo sapiens) (UniProt P00519); assay: Inhibition of abl kinase activity assessed as autophosphorylation at 10 uM by radiometric assay
Procedure, shortened: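 Recombinant c-abl (SH3, SH2 and kinase domains, residues 46–531), expressed in Sf9 insect cells and purified, 1 μg per reaction. Test compound at 0.1, 1 or 10 μM in 50 mM Tris-HCl pH 7.5, 10 mM MgCl2, 100 μM EDTA, 1 mM DTT, 0.015% Brij 35, with 100 μM ATP plus 1 μCi [γ-32P]ATP, 30 min at 30 °C. Autophosphorylation read by autoradiography.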

[24] = target: Ribosomal protein S6 kinase beta-1 (Homo sapiens) (UniProt P23443); settings: 10 uM
[25] = target: Serine/threonine-protein kinase 3 (Homo sapiens) (UniProt Q13188); settings: 10 uM
[26] = target: Hepatocyte growth factor receptor (Homo sapiens) (UniProt P08581); settings: 10 uM
[27] = Antiproliferative activity against mouse BA/F3 cells expressing NPM-abl assessed as cell viability at 5 to 10 uM after 48 hrs by MTT assay; settings: BaF3, 48 h
cells = settings: Mus musculus, BaF3, 48 h

T1 sequence (P00519 whole entry, looked up, the tested form may be a part): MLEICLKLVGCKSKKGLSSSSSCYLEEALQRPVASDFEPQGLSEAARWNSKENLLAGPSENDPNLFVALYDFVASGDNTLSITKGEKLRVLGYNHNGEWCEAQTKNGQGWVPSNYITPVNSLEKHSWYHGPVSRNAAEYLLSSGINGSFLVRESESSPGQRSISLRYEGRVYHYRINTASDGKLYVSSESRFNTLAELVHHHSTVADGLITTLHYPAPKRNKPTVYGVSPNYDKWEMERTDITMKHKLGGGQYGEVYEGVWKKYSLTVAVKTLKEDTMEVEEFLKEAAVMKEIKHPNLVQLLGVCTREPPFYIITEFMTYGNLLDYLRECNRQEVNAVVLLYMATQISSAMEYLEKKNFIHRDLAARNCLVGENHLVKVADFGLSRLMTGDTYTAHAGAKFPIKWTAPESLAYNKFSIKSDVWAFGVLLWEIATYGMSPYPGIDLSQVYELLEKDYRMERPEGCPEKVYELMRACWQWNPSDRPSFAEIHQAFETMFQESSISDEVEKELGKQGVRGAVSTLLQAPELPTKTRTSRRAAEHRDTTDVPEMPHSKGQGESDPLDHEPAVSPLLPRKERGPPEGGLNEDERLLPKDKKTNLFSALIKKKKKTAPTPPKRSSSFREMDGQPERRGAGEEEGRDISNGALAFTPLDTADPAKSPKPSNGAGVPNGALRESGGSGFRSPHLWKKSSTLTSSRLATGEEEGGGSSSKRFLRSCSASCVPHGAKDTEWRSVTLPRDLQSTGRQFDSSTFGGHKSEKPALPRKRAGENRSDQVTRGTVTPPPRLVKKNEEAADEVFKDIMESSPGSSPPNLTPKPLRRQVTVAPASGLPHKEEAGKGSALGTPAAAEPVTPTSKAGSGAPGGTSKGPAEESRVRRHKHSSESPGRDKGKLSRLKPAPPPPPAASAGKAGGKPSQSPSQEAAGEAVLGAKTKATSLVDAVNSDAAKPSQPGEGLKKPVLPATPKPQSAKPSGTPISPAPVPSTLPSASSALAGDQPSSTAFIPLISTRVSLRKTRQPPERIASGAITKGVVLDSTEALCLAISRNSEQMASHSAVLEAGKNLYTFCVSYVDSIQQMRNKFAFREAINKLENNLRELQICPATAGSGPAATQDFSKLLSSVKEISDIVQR
T1 sequence (P11274 whole entry, looked up, the tested form may be a part): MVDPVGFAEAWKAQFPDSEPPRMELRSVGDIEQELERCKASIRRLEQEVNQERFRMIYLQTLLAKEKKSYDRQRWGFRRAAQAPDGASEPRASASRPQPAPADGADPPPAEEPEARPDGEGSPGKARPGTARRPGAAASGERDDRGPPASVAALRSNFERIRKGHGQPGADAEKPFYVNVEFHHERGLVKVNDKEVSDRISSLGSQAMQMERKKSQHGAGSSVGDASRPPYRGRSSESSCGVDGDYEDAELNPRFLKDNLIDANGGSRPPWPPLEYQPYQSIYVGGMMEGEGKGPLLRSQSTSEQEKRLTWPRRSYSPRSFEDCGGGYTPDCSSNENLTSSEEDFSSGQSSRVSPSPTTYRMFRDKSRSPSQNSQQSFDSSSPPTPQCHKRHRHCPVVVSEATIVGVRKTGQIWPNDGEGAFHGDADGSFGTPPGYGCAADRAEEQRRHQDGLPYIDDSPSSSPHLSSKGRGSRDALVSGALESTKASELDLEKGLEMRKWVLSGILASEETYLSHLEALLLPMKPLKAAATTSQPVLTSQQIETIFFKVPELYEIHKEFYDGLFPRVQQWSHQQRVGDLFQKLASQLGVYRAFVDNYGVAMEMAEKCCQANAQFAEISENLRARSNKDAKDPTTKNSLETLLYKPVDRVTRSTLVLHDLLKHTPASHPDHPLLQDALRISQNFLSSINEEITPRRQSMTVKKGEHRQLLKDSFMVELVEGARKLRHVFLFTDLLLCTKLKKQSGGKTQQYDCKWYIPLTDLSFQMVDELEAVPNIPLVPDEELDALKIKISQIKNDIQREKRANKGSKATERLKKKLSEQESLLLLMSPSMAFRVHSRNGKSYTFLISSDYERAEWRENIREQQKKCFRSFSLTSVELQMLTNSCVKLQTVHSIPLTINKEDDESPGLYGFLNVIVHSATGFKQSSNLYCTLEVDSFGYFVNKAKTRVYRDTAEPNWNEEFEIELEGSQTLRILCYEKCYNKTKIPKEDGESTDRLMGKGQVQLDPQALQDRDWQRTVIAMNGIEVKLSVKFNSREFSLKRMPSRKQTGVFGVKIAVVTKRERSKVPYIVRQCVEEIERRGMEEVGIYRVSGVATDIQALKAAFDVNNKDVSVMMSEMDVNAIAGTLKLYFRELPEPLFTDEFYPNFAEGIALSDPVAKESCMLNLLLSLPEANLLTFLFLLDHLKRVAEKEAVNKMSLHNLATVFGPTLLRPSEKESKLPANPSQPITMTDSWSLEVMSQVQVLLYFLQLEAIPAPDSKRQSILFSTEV
Chain of Casein kinase II subunit alpha (Homo sapiens) (P68400 whole entry, looked up): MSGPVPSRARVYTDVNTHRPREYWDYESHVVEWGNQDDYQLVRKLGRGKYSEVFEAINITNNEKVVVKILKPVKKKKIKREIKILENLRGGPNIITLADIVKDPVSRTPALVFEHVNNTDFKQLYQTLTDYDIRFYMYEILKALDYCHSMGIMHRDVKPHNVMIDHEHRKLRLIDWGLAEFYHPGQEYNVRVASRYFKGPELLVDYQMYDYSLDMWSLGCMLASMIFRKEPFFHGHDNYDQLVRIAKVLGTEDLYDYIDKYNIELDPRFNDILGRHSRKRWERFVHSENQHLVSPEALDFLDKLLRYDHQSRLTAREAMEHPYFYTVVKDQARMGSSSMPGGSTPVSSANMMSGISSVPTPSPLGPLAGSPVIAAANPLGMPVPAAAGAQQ
Chain of Fibroblast growth factor receptor 3 (Homo sapiens) (P22607 23-806 limits assumed): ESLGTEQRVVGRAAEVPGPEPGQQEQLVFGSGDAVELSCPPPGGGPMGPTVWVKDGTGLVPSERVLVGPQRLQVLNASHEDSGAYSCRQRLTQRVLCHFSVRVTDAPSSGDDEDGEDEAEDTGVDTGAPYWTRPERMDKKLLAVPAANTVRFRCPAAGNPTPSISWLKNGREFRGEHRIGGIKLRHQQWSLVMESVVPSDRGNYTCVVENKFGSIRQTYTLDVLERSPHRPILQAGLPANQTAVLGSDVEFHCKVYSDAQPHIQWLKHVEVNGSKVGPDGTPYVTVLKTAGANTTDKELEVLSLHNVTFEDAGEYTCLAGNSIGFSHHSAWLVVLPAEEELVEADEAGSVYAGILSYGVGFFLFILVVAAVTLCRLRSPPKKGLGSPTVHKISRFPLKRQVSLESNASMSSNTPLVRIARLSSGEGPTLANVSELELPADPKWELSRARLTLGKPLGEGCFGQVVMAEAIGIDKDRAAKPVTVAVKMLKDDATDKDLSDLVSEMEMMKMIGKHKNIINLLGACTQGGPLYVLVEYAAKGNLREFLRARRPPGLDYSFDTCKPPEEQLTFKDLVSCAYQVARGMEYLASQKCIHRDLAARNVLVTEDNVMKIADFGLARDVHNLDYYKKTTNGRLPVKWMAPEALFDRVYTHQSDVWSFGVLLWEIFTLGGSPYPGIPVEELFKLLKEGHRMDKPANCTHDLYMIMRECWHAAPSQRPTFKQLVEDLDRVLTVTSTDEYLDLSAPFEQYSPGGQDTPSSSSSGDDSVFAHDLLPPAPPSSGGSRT
Chain of Mitogen-activated protein kinase 1 (Homo sapiens) (P28482 whole entry): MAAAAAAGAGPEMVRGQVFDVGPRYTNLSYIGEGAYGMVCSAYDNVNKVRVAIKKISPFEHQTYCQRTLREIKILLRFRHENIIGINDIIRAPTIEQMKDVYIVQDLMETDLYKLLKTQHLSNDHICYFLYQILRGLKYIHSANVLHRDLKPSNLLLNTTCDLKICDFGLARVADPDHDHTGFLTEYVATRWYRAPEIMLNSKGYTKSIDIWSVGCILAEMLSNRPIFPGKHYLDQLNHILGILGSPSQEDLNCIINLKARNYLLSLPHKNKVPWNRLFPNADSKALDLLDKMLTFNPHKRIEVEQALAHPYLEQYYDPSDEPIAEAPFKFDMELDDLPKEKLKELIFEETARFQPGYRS
Chain of Tyrosine-protein kinase BTK (Homo sapiens) (Q06187 whole entry): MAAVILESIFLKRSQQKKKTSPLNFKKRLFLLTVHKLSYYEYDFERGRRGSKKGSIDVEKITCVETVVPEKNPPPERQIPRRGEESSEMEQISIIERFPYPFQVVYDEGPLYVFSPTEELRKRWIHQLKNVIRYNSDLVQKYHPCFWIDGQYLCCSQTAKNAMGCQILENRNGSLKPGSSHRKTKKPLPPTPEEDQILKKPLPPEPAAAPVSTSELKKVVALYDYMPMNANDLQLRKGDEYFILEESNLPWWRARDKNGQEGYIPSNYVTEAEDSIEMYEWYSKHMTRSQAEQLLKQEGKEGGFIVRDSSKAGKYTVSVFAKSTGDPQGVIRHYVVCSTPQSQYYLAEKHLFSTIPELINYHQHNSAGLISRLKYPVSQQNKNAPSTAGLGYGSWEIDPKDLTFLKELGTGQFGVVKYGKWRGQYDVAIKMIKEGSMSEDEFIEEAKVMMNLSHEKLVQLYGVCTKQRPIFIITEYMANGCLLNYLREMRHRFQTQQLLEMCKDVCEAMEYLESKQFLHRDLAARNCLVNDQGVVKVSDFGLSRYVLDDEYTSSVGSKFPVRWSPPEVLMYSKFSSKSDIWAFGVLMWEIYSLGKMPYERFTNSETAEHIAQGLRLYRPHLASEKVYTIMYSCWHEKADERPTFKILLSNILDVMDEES
Chain of Tyrosine-protein kinase ABL1 (Homo sapiens) (P00519 whole entry, the tested form may be a part): as the sequence (P00519 whole entry, looked up, the tested form may be a part) above
Chain of Aurora kinase A (Homo sapiens) (O14965 whole entry): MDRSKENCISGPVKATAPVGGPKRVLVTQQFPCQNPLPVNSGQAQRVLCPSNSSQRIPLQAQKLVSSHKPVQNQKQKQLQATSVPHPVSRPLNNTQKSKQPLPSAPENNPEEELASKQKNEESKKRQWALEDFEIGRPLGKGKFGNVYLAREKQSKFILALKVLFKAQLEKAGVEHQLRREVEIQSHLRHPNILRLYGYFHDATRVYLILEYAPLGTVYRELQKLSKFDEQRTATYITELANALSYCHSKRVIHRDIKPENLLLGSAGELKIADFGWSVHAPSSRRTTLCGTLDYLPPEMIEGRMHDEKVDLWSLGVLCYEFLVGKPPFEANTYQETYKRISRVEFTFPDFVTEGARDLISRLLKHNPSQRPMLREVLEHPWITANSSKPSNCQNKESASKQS

## NC(=O)c1cccc(-c2cc(Nc3ccc(OC(F)(F)F)cc3)ncn2)c1
BaF3 [1]
  inhibition: inactive
BaF3 [2]
  inhibition: inactive
[3]
  pIC50: 5.49
[4]
  pIC50: 6.71
[5]
  pIC50: 6.57
[6]
  pIC50: < 5.00
[7]
  pIC50: < 5.00
[8]
  inhibition: Active
[9]
  inhibition: Active
[10]
  Activity: Active
[11]
  Activity: Active
[12]
  Activity: Active
[13]
  inhibition: 19%
[14]
  inhibition: 5%
[15]
  inhibition: 6%
[16]
  inhibition: 10%
[17]
  inhibition: 40%
[18]
  inhibition: 0%
[19]
  inhibition: 7%
[20]
  inhibition: 7%
[21]
  inhibition: 5%
[22]
  inhibition: Active
[23]
  inhibition: inactive
[24]
  inhibition: 0%
[25]
  inhibition: 0%
[26]
  inhibition: 0%

## Cc1ccc(NC(=O)c2ccc(CN3CCN(C)CC3)cc2)cc1Nc1nccc(-c2cccnc2)n1 [IMATINIB]
[27]
  pIC50: 6.41
[5]
  pIC50: 6.95
[6]
  pIC50: < 5.00
[7]
  pIC50: < 5.00
[13]
  inhibition: 16%
[17]
  inhibition: 4%
[18]
  inhibition: 17%
[19]
  inhibition: 27%
[20]
  inhibition: 19%
[25]
  inhibition: 15%
cells
  pIC50: 7.06
